Laboratory results taken from ChEMBL document CHEMBL3045798, “Toxic reactivity of wheat (Triticum aestivum) plants to herbicide isoproturon” (J Agric Food Chem, 2008).

How the values were obtained:
Triticum aestivum [1] = test: Reduction in CAT isoforms activity in leaves of Triticum aestivum cv. Ning 13 (wheat) seedlings grown on soils containing compound at 2 to 20 mg/kg for 10 days by PAGE method assay relative to untreated control; type: ADME, organism-based; set-up: dose 2-20 mg/kg; conditions: in vivo, 240 h
Procedure, shortened: (§1)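 Native PAGE, 5% stacking/10% separating gel, run at 4 °C (10 mA, then 15 mA), of tissue extracts from seedlings grown 10 days in soil at 0, 2, 3.5, 5, 10, 20 mg/kg. CAT bands: gel soaked in water 15 min, then 0.03% H2O2 25 min, washed, stained with 1% potassium ferricyanide plus 1% ferric chloride.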

Triticum aestivum [2] = test: Reduction in CAT isoforms activity in roots of Triticum aestivum cv. Ning 13 (wheat) seedlings grown on soils containing compound at 10 to 20 mg/kg for 10 days by PAGE method assay relative to untreated control; type: ADME, organism-based; set-up: dose 10-20 mg/kg; conditions: in vivo, 240 h; procedure, shortened: as §1
Triticum aestivum [3] = test: Increase in CAT isoforms activity in roots of Triticum aestivum cv. Ning 13 (wheat) seedlings grown on soils containing compound at 2 to 5 mg/kg for 10 days by PAGE method assay relative to untreated control; type: ADME, organism-based; set-up: dose 2-5 mg/kg; conditions: in vivo, 240 h; procedure, shortened: as §1
Triticum aestivum [4] = test: Increase in POD isoforms 1 to 5 activity in roots of Triticum aestivum cv. Ning 13 (wheat) seedlings grown on soils containing compound at 3.5 to 10 mg/kg for 10 days by PAGE method assay relative to untreated control; type: ADME, organism-based; set-up: dose 3.5-10 mg/kg; conditions: in vivo, 240 h
Triticum aestivum [5] = test: Reduction in SOD activity in shoots of Triticum aestivum cv. Ning 13 (wheat) seedlings grown on soils containing compound at 10 to 20 mg/kg for 10 days by PAGE method assay relative to untreated control; type: ADME, organism-based; set-up: dose 10-20 mg/kg; conditions: in vivo, 240 h
Triticum aestivum [6] = test: Reduction in SOD activity in roots of Triticum aestivum cv. Ning 13 (wheat) seedlings grown on soils containing compound at 10 to 20 mg/kg for 10 days by PAGE method assay relative to untreated control; type: ADME, organism-based; set-up: dose 10-20 mg/kg; conditions: in vivo, 240 h
Triticum aestivum [7] = test: Increase in SOD activity in shoots of Triticum aestivum cv. Ning 13 (wheat) seedlings grown on soils containing compound at 2 to 10 mg/kg for 10 days by PAGE method assay relative to untreated control; type: ADME, organism-based; set-up: dose 2-10 mg/kg; conditions: in vivo, 240 h
Triticum aestivum [8] = test: Increase in SOD activity in roots of Triticum aestivum cv. Ning 13 (wheat) seedings grown on soils containing compound at 2 to 10 mg/kg for 10 days by PAGE method assay relative to untreated control; type: ADME, organism-based; set-up: dose 2-10 mg/kg; conditions: in vivo, 240 h
Triticum aestivum [9] = test: Reduction in APX activity in roots of Triticum aestivum cv. Ning 13 (wheat) seedlings grown on soils containing compound at 20 mg/kg for 10 days relative to untreated control; type: ADME, organism-based; set-up: dose 20 mg/kg; conditions: in vivo, 240 h
Triticum aestivum [10] = test: Reduction in APX activity in leaves of Triticum aestivum cv. Ning 13 (wheat) seedlings grown on soils containing compound at 20 mg/kg for 10 days relative to untreated control; type: ADME, organism-based; set-up: dose 20 mg/kg; conditions: in vivo, 240 h
Triticum aestivum [11] = test: Increase in APX activity in roots of Triticum aestivum cv. Ning 13 (wheat) seedlings grown on soils containing compound at 5 to 10 mg/kg for 10 days relative to untreated control; type: ADME, organism-based; set-up: dose 5-10 mg/kg; conditions: in vivo, 240 h
Triticum aestivum [12] = test: Increase in APX activity in leaves of Triticum aestivum cv. Ning 13 (wheat) seedlings grown on soils containing compound at 5 to 10 mg/kg for 10 days relative to untreated control; type: ADME, organism-based; set-up: dose 5-10 mg/kg; conditions: in vivo, 240 h
Triticum aestivum [13] = test: Reduction in CAT activity in leaves of Triticum aestivum cv. Ning 13 (wheat) seedlings grown on soils containing compound at 2 to 20 mg/kg for 10 days by H2O2 consumption assay relative to untreated control; type: ADME, organism-based; set-up: dose 2-20 mg/kg; conditions: in vivo, 240 h
Triticum aestivum [14] = test: Reduction in CAT activity in roots of Triticum aestivum cv. Ning 13 (wheat) seedlings grown on soils containing compound at 10 to 20 mg/kg for 10 days by H2O2 consumption assay relative to untreated control; type: ADME, organism-based; set-up: dose 10-20 mg/kg; conditions: in vivo, 240 h
Triticum aestivum [15] = test: Induction of changes in GST activity in leaves of Triticum aestivum cv. Ning 13 (wheat) seedlings grown on soils containing compound at 2 to 20 mg/kg for 10 days by CDNB dye based assay relative to untreated control; type: organism-based; set-up: dose 2-20 mg/kg; conditions: in vivo, 240 h
Triticum aestivum [16] = test: Induction of changes in GST activity in roots of Triticum aestivum cv. Ning 13 (wheat) seedlings grown on soils containing compound at 2 to 20 mg/kg for 10 days by CDNB dye based assay relative to untreated control; type: organism-based; set-up: dose 2-20 mg/kg; conditions: in vivo, 240 h
Procedure, shortened: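 Tissue extract from 10-day seedlings in soil with 0–20 mg/kg. Reaction: 100 mM potassium phosphate pH 7, 1 mM GSH, 1 mM CDNB (final; added last to start). Absorbance increase at 340 nm tracked over 15 min. Mean ± SD, n = 3.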

Triticum aestivum [17] = test: Reduction in POD activity in roots of Triticum aestivum cv. Ning 13 (wheat) seedlings grown on soils containing compound at 20 mg/kg for 10 days by guaiacol oxidation relative to untreated control; type: ADME, organism-based; set-up: dose 20 mg/kg; conditions: in vivo, 240 h
Procedure, shortened: (§2)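 Crude leaf or root extract (Tris-HCl pH 7.8, EDTA, PVP; 15000g) from seedlings grown 10 days in soil with 0–20 mg/kg herbicide. Guaiacol oxidation read at 470 nm for 1 min in 100 mM potassium phosphate pH 7.0, 20 mM guaiacol, 10 mM H2O2. Mean ± SD, n = 3.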

Triticum aestivum [18] = test: Reduction in POD activity in leaves of Triticum aestivum cv. Ning 13 (wheat) seedlings grown on soils containing compound at 20 mg/kg for 10 days by guaiacol oxidation relative to untreated control; type: ADME, organism-based; set-up: dose 20 mg/kg; conditions: in vivo, 240 h; procedure, shortened: as §2
Triticum aestivum [19] = test: Increase in POD activity in roots of Triticum aestivum cv. Ning 13 (wheat) seedlings grown on soils containing compound at 5 to 10 mg/kg for 10 days by guaiacol oxidation relative to untreated control; type: ADME, organism-based; set-up: dose 5-10 mg/kg; conditions: in vivo, 240 h; procedure, shortened: as §2
Triticum aestivum [20] = test: Increase in POD activity in leaves of Triticum aestivum cv. Ning 13 (wheat) seedlings grown on soils containing compound at 5 to 10 mg/kg for 10 days by guaiacol oxidation relative to untreated control; type: ADME, organism-based; set-up: dose 5-10 mg/kg; conditions: in vivo, 240 h; procedure, shortened: as §2
Triticum aestivum [21] = test: Increase in CAT activity in roots of Triticum aestivum cv. Ning 13 (wheat) seedlings grown on soils containing compound at 2 to 5 mg/kg for 10 days by H2O2 consumption assay relative to untreated control; type: ADME, organism-based; set-up: dose 2-5 mg/kg; conditions: in vivo, 240 h
Triticum aestivum [22] = test: Reduction in SOD activity in roots of Triticum aestivum cv. Ning 13 (wheat) seedlings grown on soils containing compound at 10 to 20 mg/kg for 10 days by NBT dye reduction assay relative to untreated control; type: ADME, organism-based; set-up: dose 10-20 mg/kg; conditions: in vivo, 240 h
Procedure, shortened: (§3)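 Root crude extract from 10-day seedlings in soil at 0–20 mg/kg. Inhibition of NBT photoreduction in 50 mM phosphate pH 7.8 with 10 mM methionine and riboflavin, read at 560 nm. One unit inhibits NBT photoreduction to formazan by 50%. Mean ± SD, n = 3.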

Triticum aestivum [23] = test: Increase in SOD activity in roots of Triticum aestivum cv. Ning 13 (wheat) seedlings grown on soils containing compound at 2 to 10 mg/kg for 10 days by NBT dye reduction assay relative to untreated control; type: ADME, organism-based; set-up: dose 2-10 mg/kg; conditions: in vivo, 240 h; procedure, shortened: as §3
Triticum aestivum [24] = test: Induction of lipid peroxidation in Triticum aestivum cv. Ning 13 (wheat) seedlings assessed as increase in TBARS level in roots grown on soils containing compound at 2 to 20 mg/kg for 10 days relative to untreated control; type: organism-based; set-up: dose 2-20 mg/kg; conditions: in vivo, 240 h
Procedure, shortened: (§4)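 Seedlings grown 10 days in soil at 0–20 mg/kg. Frozen tissue (0.5 g) ground in 0.1% TCA, spun; supernatant heated 30 min in boiling water with 0.5% TBA in 20% TCA. A532 minus A600 read; TBARS calculated with ε 155 mM-1 cm-1. Mean ± SD, n = 3.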

Triticum aestivum [25] = test: Induction of lipid peroxidation in Triticum aestivum cv. Ning 13 (wheat) seedlings assessed as increase in TBARS level in leaves grown on soils containing compound at 10 mg/kg for 10 days relative to untreated control; type: organism-based; set-up: dose 10 mg/kg; conditions: in vivo, 240 h
Procedure, shortened: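 Wheat seeds surface-sterilized (5% hypochlorite, 10 min), germinated 8 h at 25 °C, sown in sieved field soil spiked with herbicide (0–20 mg/kg), watered to 60–70% water content, grown 10 days (12 h photoperiod, 25/20 °C). Fresh leaf (0.5 g) ground in 0.1% TCA, supernatant boiled 30 min with 0.5% TBA in 20% TCA; A532 minus A600, ε 155 mM-1 cm-1; n=3.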

Triticum aestivum [26] = test: Induction of lipid peroxidation in Triticum aestivum cv. Ning 13 (wheat) seedlings assessed as increase in TBARS level in leaves grown on soils containing compound for 10 days relative to untreated control; type: organism-based; conditions: in vivo, 240 h; procedure, shortened: as §4
Triticum aestivum [27] = test: Toxicity in Triticum aestivum cv. Ning 13 (wheat) seedlings assessed as reduction in chlorophyll content in leaves grown on soils containing compound at 2 mg/kg for 10 days relative to untreated control; type: organism-based; set-up: dose 2 mg/kg; scale not given: the % may be the effect or the level left; conditions: in vivo, 240 h
Procedure, shortened: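 Fresh leaf (0.1 g) from 10-day seedlings in spiked soil extracted in 80% acetone (pH 7.8, phosphate), spun 500g 10 min. Total chlorophyll calculated spectrophotometrically. Mean ± SD, n = 3.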

Triticum aestivum [28] = test: Toxicity in Triticum aestivum cv. Ning 13 (wheat) seedlings assessed as reduction in shoot elongation grown on soils containing compound at 20 mg/kg for 10 days relative to untreated control; type: organism-based; set-up: dose 20 mg/kg; scale not given: the % may be the effect or the level left; conditions: in vivo, 240 h
Procedure, shortened: (§5)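 Surface-sterilized seeds germinated 8 h at 25 °C, then grown 10 days (third leaf) in soil at 0, 2, 3.5, 5, 10, 20 mg/kg, watered to 60–70% water content, 12 h photoperiod, 300 µmol photons m-2 s-1, 25/20 °C. Elongation measured; dry mass after 70 °C for 72 h. Mean ± SD, n = 3.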

Triticum aestivum [29] = test: Toxicity in Triticum aestivum cv. Ning 13 (wheat) seedlings assessed as reduction in root length grown on soils containing compound at 20 mg/kg for 10 days relative to untreated control; type: organism-based; set-up: dose 20 mg/kg; scale not given: the % may be the effect or the level left; conditions: in vivo, 240 h; procedure, shortened: as §5
Triticum aestivum [30] = test: Toxicity in Triticum aestivum cv. Ning 13 (wheat) seedlings assessed as inhibition of shoot growth measured as dry weight grown on soils containing compound at 2 to 20 mg/kg for 10 days; type: organism-based; set-up: dose 2-20 mg/kg; conditions: in vivo, 240 h; procedure, shortened: as §5
[31] = Solubility in water at 20 degC; type: physicochemical

CC(C)c1ccc(NC(=O)N(C)C)cc1 [ISOPROTURON]
11%: Activity (Triticum aestivum [27])
> 2: fold change (FC) (Triticum aestivum [25])
44%: Activity (Triticum aestivum [29])
Toxic: Activity (Triticum aestivum [2]) | Activity (Triticum aestivum [3]) | Activity (Triticum aestivum [4]) | Activity (Triticum aestivum [5]) | Activity (Triticum aestivum [6]) | Activity (Triticum aestivum [7]) | Activity (Triticum aestivum [8]) | Activity (Triticum aestivum [9]) | Activity (Triticum aestivum [10]) | Activity (Triticum aestivum [11]) | Activity (Triticum aestivum [12]) | Activity (Triticum aestivum [14]) | Activity (Triticum aestivum [15]) | Activity (Triticum aestivum [16]) | Activity (Triticum aestivum [17]) | Activity (Triticum aestivum [18]) | Activity (Triticum aestivum [19]) | Activity (Triticum aestivum [20]) | Activity (Triticum aestivum [21]) | Activity (Triticum aestivum [22]) | Activity (Triticum aestivum [30])
Dose-dependent effect: Activity (Triticum aestivum [1]) | Activity (Triticum aestivum [13]) | Activity (Triticum aestivum [23]) | Activity (Triticum aestivum [26])
Non-toxic: Activity (Triticum aestivum [24])
32%: Activity (Triticum aestivum [28])
55 µg/mL: solubility [31]
